In paper PMC3495823 (Cell Cycle, 2012):

Legend:
[1] = Octanol-PBS partition coefficient; assay type: physicochemical; conditions: n-octanol/PBS, pH 7.4
In short: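 Shake-flask method: 1 mg compound was dissolved in 1 mL octanol-saturated PBS pH 7.4 and shaken with 1 mL PBS-saturated octanol for 24 h at 37°C. Phases were separated by centrifugation (10,000 rpm, 10 min) and each was analysed by LC-MS/MS. LogD7.4 was calculated from the ratio of peak AUCs, each normalized to its injection volume.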

[2] = Tissue distribution by LC-MS/MS after intraperitoneal injection; assay type: in vivo, mouse; conditions: 20 mg/kg i.p.
In short: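 Mice received 20 mg/kg in peanut oil i.p. or by oral gavage; tissues and cardiac blood were taken 1, 4 and 24 h later, with brain cortex and cerebellum at 4 h. Weighed tissues (or 30 µL serum in water) were extracted three times with dichloromethane and analysed by ESI-positive LC-MS/MS. Levels came from peak AUC against calibration curves, with internal-standard normalization for quantification; three samples per point.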

[3] = normal mice, 4 hours after injection

- logD [1]: 0.15 ± 0.002
- detection in kidney, spleen, pancreas, prostate lung and serum [2]: detected
- overall tissue and serum levels compared with VMY [2]: lower than VMY
- concentration in cerebellar tissue [2, 3]: not detected
- concentration in cortical tissue [2, 3]: not detected
Compound: CC(C)[C@H](CO)Nc1nc(Nc2ccc(C(=O)O)c(Cl)c2)c2ncn(C(C)C)c2n1 [PVB, purvalanol B]
